Assay [1] concerns Culex quinquefasciatus. As to the kind of experiment: Insecticidal activity against fourth-instar larval stage of Culex quinquefasciatus assessed as increase in mortality at 50 to 100 mg/L after 24 hr. It is filed as functional, organism-based. The essentials: (§1)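 Early 4th-instar Culex pipiens quinquefasciatus larvae, 20 per bowl in 10 mL test solution. Compounds taken from a 10 g/L DMSO/acetone stock into water with 0.5% Tween-80 (final 1, 10, 50, 100 mg/L), held at 27 °C. Dead larvae, those unable to reach the surface on shaking, counted at 0, 2, 12 and 24 h. Abbott-corrected against solvent control, triplicate; LC50/LC90 by probit regression.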

Assay [2] concerns Lipaphis erysimi. Nature of the assay: Insecticidal activity against Lipaphis erysimi (mustard aphids) assessed as increase in mortality at 50 to 200 mg/L after 24 to 48 hr. It is filed as functional, organism-based. The essentials:
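Apterous adult Lipaphis erysimi reared on mustard leaves. Leaf discs carrying 30–50 aphids dipped 3 s in aqueous suspensions (10 g/L DMSO/acetone stock, 0.5% emulsifier) at 50, 100, 200 mg/L final, blotted, held at 25 ± 1 °C and 50–60% RH. Mortality scored at 24 and 48 h, corrected against solvent control. Triplicate; LC50/LC90 by probit–log concentration regression.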

For assay [3], the system named is Culex quinquefasciatus. As to the kind of experiment: Insecticidal activity against fourth-instar larval stage of Culex quinquefasciatus assessed as increase in mortality after 2 to 24 hr. It is filed as functional, organism-based. Summed up:
as §1

For assay [4], the system named is Culex quinquefasciatus. As to the kind of experiment: Insecticidal activity against fourth-instar larval stage of Culex quinquefasciatus assessed as mortality at 1 mg/L after 24 hr. Type of assay: functional. Summed up:
(§2)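 Early 4th-instar Culex pipiens quinquefasciatus from laboratory cultures, 20 per bowl in 10 mL test solution at 27 °C. Compounds from a 10 g/L DMSO–acetone stock suspended in water with 0.5% Tween-80 to 1, 10, 50 or 100 mg/L final. Dead larvae, those unable to reach the surface on shaking, counted at 0, 2, 12 and 24 h. Abbott-corrected against solvent control; triplicate; probit analysis.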

Assay [5] relates to Lipaphis erysimi. Nature of the assay: Insecticidal activity against Lipaphis erysimi (mustard aphids) assessed as increase in mortality after 48 hr. It is filed as functional.
In assay [6] the test system is Lipaphis erysimi. Nature of the assay: Insecticidal activity against Lipaphis erysimi (mustard aphids) assessed as mortality at 50 mg/L after 24 hr. It is filed as functional. Particulars: in Brassica. Summed up:
(§3)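 Apterous adult Lipaphis erysimi reared on mustard leaves. Compounds from a 10 g/L DMSO–acetone stock suspended in water with 0.5% emulsifier to 50, 100 or 200 mg/L. Leaf discs carrying 30–50 aphids were dipped 3 s and blotted, then held at 25 ± 1 °C and 50–60% RH. Mortality scored at 24 and 48 h and corrected against solvent control. Triplicate; LC50/LC90 by probit–log concentration regression.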

Assay [7] deals with Culex quinquefasciatus. As to the kind of experiment: Insecticidal activity against fourth-instar larval stage of Culex quinquefasciatus assessed as mortality at 100 mg/L after 24 hr. Type of assay: functional. Summed up:
as §2

In assay [8] the test system is Culex quinquefasciatus. Nature of the assay: Insecticidal activity against fourth-instar larval stage of Culex quinquefasciatus assessed as increase in mortality after 24 hr. Type of assay: functional. Summed up:
as §2

For assay [9], the system named is Lipaphis erysimi. As to the kind of experiment: Insecticidal activity against Lipaphis erysimi (mustard aphids) assessed as mortality at 200 mg/L after 48 hr. Type of assay: functional. Particulars: in Brassica. The essentials: as §3
Assay [10] is described as follows: Cytotoxicity against Spodoptera frugiperda (fall armyworm) Sf9 cells assessed as growth inhibition at 200 mg/L after 24 hr by MTT assay. The settings on record: for inhibition of growth at 200 µg/mL: Spodoptera frugiperda, Sf9, 24 h, read-out: GI. Type of assay: functional. The essentials: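 Sf9 cells kept at 27 °C in TC-199-MK with 10% FCS, L-glutamine and penicillin–streptomycin–neomycin. Log-phase cells in 96-well plates were exposed for 6, 12 or 24 h to compounds diluted in medium from a 1,000 mg/L DMSO stock, with 1% DMSO final; DMSO alone as control. MTT added for 3 h, formazan dissolved in DMSO, A570 read. Inhibition % = (Acontrol−Atreatment)/Acontrol×100. Run in triplicate.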
Background: Formazan colour is commonly taken as a measure of viable cells.

In assay [11] the test system is Culex quinquefasciatus. Nature of the assay: Insecticidal activity against fourth-instar larval stage of Culex quinquefasciatus assessed as increase in mortality at 50 mg/L after 24 hr. It is filed as functional, organism-based. The essentials:
as §1

In a further assay the test system is Sf9. As to the kind of experiment: Cytotoxicity against Spodoptera frugiperda (fall armyworm) Sf9 cells assessed as growth inhibition at 1 to 200 mg/L after 6 to 24 hr by MTT assay. It is filed as functional, cell-based. The essentials: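 Sf9 insect cells grown at 27 °C in TC-199-MK with 10% FCS, L-glutamine and penicillin–streptomycin–neomycin. Log-phase cells exposed to compounds (DMSO stock, 1% final solvent), 6, 12 or 24 h. MTT (5 mg/mL stock) added for a further 3 h, formazan dissolved in DMSO, A570 read. Inhibition = (A control − A treated)/A control ×100. Solvent-only control, triplicate.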

Converted amounts (≈) assume the structure as drawn. The source made the active and inactive calls. No cut-off for these calls is given here.

What is called mortality is the share of the test organisms that died. Take `COC(=O)C1Cc2c([nH]c3ccccc23)C(C)N1` (stereo unspecified): the result with Culex quinquefasciatus [1] and in the assay with Lipaphis erysimi [2] was Active. Also, in the assay with Culex quinquefasciatus [3], the Activity entry is “Dose-dependent effect”. Moreover, the mortality at 1 µg/mL in the assay on Culex quinquefasciatus [4] was below 34.9%.
For the compound `O=C(O)C1Cc2c([nH]c3ccccc23)C(C(Cl)(Cl)Cl)N1` (stereo unspecified), the outcome with Culex quinquefasciatus [1] and with Lipaphis erysimi [2] was Active. In addition, the Activity result in the assay with Culex quinquefasciatus [3] is “Dose-dependent effect”. Also, in the assay on Culex quinquefasciatus [4], the mortality at 1 µg/mL is below 34.9%.
`COC(=O)C1Cc2c([nH]c3ccccc23)CN1` (stereo unspecified): the result in the assay with Culex quinquefasciatus [1] and with Lipaphis erysimi [2] was Active. Also, in the assay on Culex quinquefasciatus [3], the Activity result is “Dose-dependent effect”. In addition, the mortality at 1 µg/mL in the assay with Culex quinquefasciatus [4] is below 34.9%.
With `COC(=O)C1Cc2c([nH]c3ccccc23)C(c2ccccc2)N1` (stereo unspecified), the result with Culex quinquefasciatus [1] and in the assay with Lipaphis erysimi [2] was Active. The Activity result in the assay with Culex quinquefasciatus [3] is “Dose-dependent effect”. Also, in the assay with Culex quinquefasciatus [4], the mortality at 1 µg/mL was below 34.9%.
`O=C(O)C1Cc2c([nH]c3ccccc23)CN1` (stereo unspecified): the outcome in the assay with Culex quinquefasciatus [1] and in the assay on Lipaphis erysimi [2] was Active. Moreover, the Activity entry with Culex quinquefasciatus [3] was “Dose-dependent effect”. Besides, the mortality at 1 µg/mL in the assay with Culex quinquefasciatus [4] is below 34.9%.
For `CC1NC(C(=O)O)Cc2c1[nH]c1ccccc21` (stereo unspecified), the result in the assay with Culex quinquefasciatus [1] and with Lipaphis erysimi [2] was Active. Also, in the assay with Culex quinquefasciatus [3], the Activity result is “Dose-dependent effect”. In addition, in the assay on Culex quinquefasciatus [4], the mortality at 1 µg/mL is below 34.9%.
Consider `COC(=O)c1cc2c([nH]c3ccccc32)c(-c2ccccc2O)n1`, for which the outcome with Culex quinquefasciatus [1] and in the assay on Lipaphis erysimi [2] was Active. For the same compound, the Activity entry with Culex quinquefasciatus [3] was “Dose-dependent effect”. In the assay with Culex quinquefasciatus [4], the mortality at 1 µg/mL was below 34.9%.
Take `COC(=O)c1cc2c([nH]c3ccccc32)c(C)n1`: the result in the assay with Culex quinquefasciatus [1] and with Lipaphis erysimi [2] was Active. In the assay on Culex quinquefasciatus [3], the Activity entry is “Dose-dependent effect”. Further, in the assay on Culex quinquefasciatus [4], the mortality at 1 µg/mL is below 34.9%.
As to `O=C(O)C1Cc2c([nH]c3ccccc23)C(c2ccccc2)N1` (stereo unspecified), the figures for the LC90 in the assay with Lipaphis erysimi [5] and in the assay with Culex quinquefasciatus [8] were 240.1 µg/mL (≈ 821 µM) and 88.29 µg/mL (≈ 302 µM), respectively. Further, in the assay on Lipaphis erysimi [6], the mortality at 50 µg/mL was 36.4%. Also, the mortality at 100 µg/mL in the assay with Culex quinquefasciatus [7] is 93.3%. For the same compound, the mortality at 200 µg/mL with Lipaphis erysimi [9] was determined as 87.3%. Besides, the inhibition of growth at 200 µg/mL in assay [10] amounted to 71.5%. In the assay with Culex quinquefasciatus [11], the outcome was Active. Also, the Activity entry with Culex quinquefasciatus [3] was “Dose-dependent effect”. Further, the mortality at 1 µg/mL with Culex quinquefasciatus [4] was below 34.9%.
For `COC(=O)c1cc2c([nH]c3ccccc32)c(-c2c(C)nn(-c3ccccc3)c2Cl)n1`, the outcome with Culex quinquefasciatus [1] and with Lipaphis erysimi [2] was Active. For the same compound, the inhibition of growth at 200 µg/mL in assay [10] is 60.9%. Further, in the assay on Culex quinquefasciatus [3], the Activity result is “Dose-dependent effect”. The mortality at 1 µg/mL in the assay on Culex quinquefasciatus [4] is below 34.9%.
For the compound `COc1ccc2c(c1)[nH]c1c(C)nccc12` [HARMINE], the result in the assay on Culex quinquefasciatus [1] and in the assay with Lipaphis erysimi [2] was Active. Further, the mortality at 200 µg/mL in the assay on Lipaphis erysimi [9] came out at 49.6%. For the same compound, the Imax in assay [10] amounted to 40.31%.
On to `COc1cc(C2NC(C(=O)O)Cc3c2[nH]c2ccccc32)ccc1O` (stereo unspecified), for which the outcome in the assay with Culex quinquefasciatus [1] and in the assay with Lipaphis erysimi [2] was Active. Further, in the assay with Culex quinquefasciatus [3], the Activity result was “Dose-dependent effect”. Further, in the assay on Culex quinquefasciatus [4], the mortality at 1 µg/mL is below 34.9%.
Take `COC(=O)C1Cc2c([nH]c3ccccc23)C(c2ccc(O)c(OC)c2)N1` (stereo unspecified): the result with Culex quinquefasciatus [1] and in the assay on Lipaphis erysimi [2] was Active. In addition, the Activity result with Culex quinquefasciatus [3] is “Dose-dependent effect”. The mortality at 1 µg/mL with Culex quinquefasciatus [4] was below 34.9%.
Take `COC(=O)c1cc2c([nH]c3ccccc32)c(-c2ccc(Cl)cc2)n1`: the result in the assay on Culex quinquefasciatus [1] and in the assay with Lipaphis erysimi [2] was Active. In addition, in the assay with Culex quinquefasciatus [3], the Activity result was “Dose-dependent effect”. Also, in the assay with Culex quinquefasciatus [4], the mortality at 1 µg/mL is below 34.9%.
Usually LC50 stands for the concentration that kills 50% of the test population. On to `COC(=O)c1cc2c([nH]c3ccccc32)c(-c2ccccc2)n1`, for which the LC90 with Lipaphis erysimi [5] amounted to 418.63 µg/mL (≈ 1380 µM); in the assay with Culex quinquefasciatus [8], 295.13 µg/mL (≈ 976 µM). The LC50 was determined as 68 µg/mL (≈ 225 µM) with Lipaphis erysimi [5] (Lipaphis erysimi, in Brassica, 48 h) and 24 µg/mL (≈ 79.3 µM) in the assay with Culex quinquefasciatus [8] (Culex quinquefasciatus, Instar larval stage, 24 h). In addition, in the assay on Lipaphis erysimi [6], the mortality at 50 µg/mL stood at 15.3%. The mortality at 100 µg/mL in the assay with Culex quinquefasciatus [7] is 80.5%. Moreover, in the assay on Lipaphis erysimi [9], the mortality at 200 µg/mL turned out to be 75.8%. The outcome with Culex quinquefasciatus [11] was Active. The Activity entry with Culex quinquefasciatus [3] is “Dose-dependent effect”. The mortality at 1 µg/mL in the assay with Culex quinquefasciatus [4] was below 34.9%.
Consider `COC(=O)C1Cc2c([nH]c3ccccc23)C(C(Cl)(Cl)Cl)N1` (stereo unspecified), for which the “growth inhibition (GI)” value in the assay on Sf9 was “inactive”. Moreover, the result in the assay on Culex quinquefasciatus [1] and with Lipaphis erysimi [2] was Active. Further, the Activity entry in the assay with Culex quinquefasciatus [3] was “Dose-dependent effect”. In the assay with Culex quinquefasciatus [4], the mortality at 1 µg/mL was below 34.9%.
Take `Cc1nc(C(=O)O)cc2c1[nH]c1ccccc12` [HARMAN-3-CARBOXYLIC ACID]: the outcome with Culex quinquefasciatus [1] and in the assay with Lipaphis erysimi [2] was Active. Also, the Activity entry with Culex quinquefasciatus [3] is “Dose-dependent effect”. Moreover, the mortality at 1 µg/mL in the assay with Culex quinquefasciatus [4] was below 34.9%.
